The source of these data is ChEMBL document CHEMBL1134639, “Conformationally restricted analogues of 1N,14N-bisethylhomospermine (BE-4-4-4): synthesis and growth inhibitory effects on human prostate cancer cells” (2001).

SMILES strings stand for the structures.

Common to all, as to assay type: functional
Test [1] deals with LNCaP. In words: Inhibition of cell growth was determined in LNCaP cell line of Human prostate tumor using MTT assay, on day 6 after treatment. As to conditions: read-out: ID50 (the source's name). The gist of the method: (§1)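 MTT growth assay on human prostate tumour cells seeded in microtitre plates and incubated overnight at 37 °C in humidified 95% air/5% CO₂. Diluted drug stocks were added to the middle 8 columns, with buffer controls in the outer columns. Each concentration was run in quadruplicate. ID₅₀ is the concentration giving 50% growth inhibition on day 6 of treatment.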

For the next test, the system named is DuPro. Briefly: Inhibition of cell growth was determined in DUPRO cell line of human prostate tumor using MTT assay, on day 6 after treatment. The note with it: read-out: ID50 (the source's name). The gist of the method:
as §1
A general note: Tetrazolium assays rely on reduction of a dye to a coloured formazan, in cell work by metabolically active cells.

The test system of the next test is PC-3. In words: Inhibition of cell growth was determined in PC-3 cell line of human prostate tumor using MTT assay, on day 6 after treatment. As to conditions: read-out: ID50 (the source's name). The gist of the method:
as §1

The next test concerns DU-145. Briefly: Inhibition of cell growth was determined in DU145 cell line of human prostate tumor using MTT assay, on day 6 after treatment. As to conditions: read-out: ID50 (the source's name). A digest of the protocol: as §1
Test [2] relates to LNCaP. In words: Inhibition of cell growth was determined in LNCaP cell line of human prostate tumor using MTT assay, on day 6 after treatment. As to conditions: 144 h, read-out: ID50 (the source's name). A digest of the protocol:
as §1

For `CCNCCCCNCc1ccccc1CNCCCCNCC`, the IC50 was > 31200 nM with LNCaP [1] (Homo sapiens, LNCaP, 144 h); > 31200 nM with DuPro (Homo sapiens, DuPro, 144 h); > 31200 nM in the test on PC-3 (Homo sapiens, PC-3, 144 h).
Turning to `CCNCCCCNCCCCNCCCCNCC` [DIETHYLHOMOSPERMINE], the IC50 with DuPro (Homo sapiens, DuPro, 144 h) turned out to be 200 nM; in the test on DU-145 (Homo sapiens, DU-145, 144 h) it was 30 nM; in the test with PC-3 (Homo sapiens, PC-3, 144 h) it was 700 nM; with LNCaP [2], 100 nM.
For the compound `CCNC/C=C\CNCCCCNC/C=C\CNCC`, the IC50 with LNCaP [1] (Homo sapiens, LNCaP, 144 h) was found to be 3000 nM; in the test on DU-145 (Homo sapiens, DU-145, 144 h) it was 130 nM; in the test with PC-3 (Homo sapiens, PC-3, 144 h), 700 nM.
Regarding `CCNC/C=C\CNC/C=C\CNC/C=C\CNCC`, the IC50 in the test with LNCaP [1] (Homo sapiens, LNCaP, 144 h) is 770 nM.
With `CCNCCCCNC/C=C/CNCCCCNCC`, the IC50 in the test on LNCaP [1] (Homo sapiens, LNCaP, 144 h) came to 497 nM; with DU-145 (Homo sapiens, DU-145, 144 h), 220 nM.
For the compound `CCNCCCCNC/C=C\CNCCCCNCC`, the IC50 with LNCaP [1] (Homo sapiens, LNCaP, 144 h) is 65 nM; in the test on DU-145 (Homo sapiens, DU-145, 144 h), 30 nM; in the test on PC-3 (Homo sapiens, PC-3, 144 h), > 31200 nM.
For the compound `CCNC/C=C\CNC/C=C\CNCCCCNCC`, the IC50 in the test with LNCaP [1] (Homo sapiens, LNCaP, 144 h) is 690 nM; with PC-3 (Homo sapiens, PC-3, 144 h), > 31200 nM.
For `CCNCCCCNCC1CC1CNCCCCNCC` (stereo in doubt; 7), the IC50 in the test on LNCaP [1] (Homo sapiens, LNCaP, 144 h) came out at 170 nM; with DU-145 (Homo sapiens, DU-145, 144 h), 20 nM; in the test with PC-3 (Homo sapiens, PC-3, 144 h), 1400 nM.
On to `CCNCCCCNCC#CCNCCCCNCC`, for which the IC50 in the test with LNCaP [1] (Homo sapiens, LNCaP, 144 h) is 2200 nM; in the test on DuPro (144 h), 3200 nM; in the test on PC-3 (PC-3, 144 h) it was > 31200 nM.
As to `CCNC/C=C\CNCCCCNCCCCNCC`, the IC50 in the test on LNCaP [1] (Homo sapiens, LNCaP, 144 h) was determined as 210 nM.
In the case of `CCNCCCCNCC1CCC1CNCCCCNCC` (stereo in doubt; 10), the IC50 worked out at 210 nM with LNCaP [1] and 80 nM in the test on DuPro.
Regarding `CCNCCCCNCC1CC1CNCCCCNCC` (stereo in doubt; 4), the IC50 in the test on LNCaP [1] worked out at 210 nM; in the test on DuPro, 59 nM; with DU-145, 16 nM; in the test on PC-3 it was 1600 nM.
`CCNCCCCNCC1CCC1CNCCCCNCC` (stereo in doubt; 13): the IC50 in the test on LNCaP [1] was 700 nM; in the test with DuPro, 300 nM; in the test on DU-145 (Homo sapiens, DU-145, 144 h), 21 nM; in the test on PC-3 (Homo sapiens, PC-3, 144 h), 4700 nM.
